Source: PubChem BioAssay (several laboratories)
RGS4 act: potentiators or activators of RGS4; HEK293 M3R/inducible RGS4, carbachol calcium flux Fluo4; active compounds read low; B-score at 10 µM; actives 0.92% (n = 310,000); AID 463111;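 active = B-score of the integrated calcium signal more than 4 SD below the library mean, with starting fluorescence not abnormally high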;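 note: negative B-score means reduced calcium response which marks RGS4 activation or potentiation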
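Assay system: HEK293 FlpIn-TREx cells, stable M3R, doxycycline-inducible RGS4 / Probe or stimulus: carbachol, ECmax concentration / Times: overnight RGS4 induction, 30 min dye load 37 °C, 20 min compound RT / Signal: kinetic calcium fluorescence imaging with Fluo4-AM dye, 2 µM / Measure: Agonist-evoked peak-minus-minimum fluorescence over baseline, integrated ratio, B score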
Hep lipid drop: hepatic lipid droplet formation modulation; AML12 mouse hepatocytes, oleate lipid droplets, BODIPY imaging; inhibition, % at 6.5 µM; actives 0.4% (n = 240,000);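 active = lipid droplet intensity inhibited by at least 50%, with more than 500 cells counted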
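Material – AML12 mouse liver cells · Also added – oleate loading, 100 µM · Compound dosing – 6.5 µM single-point dosing · Times – overnight treatment with compound plus oleate · Measured by – fluorescence imaging, 20x objective, two fields per well · Read-out – percent inhibition of filter-corrected integrated lipid droplet intensity per well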
MrgX1 ag: agonists of human MrgX1 receptor. Q96LB2. MrgX1-HEK293 cells, Fluo-4 calcium fluorescence, agonist mode; active compounds read high. B-score at 10 µM. actives 0.44% (n = 310,000);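 active = calcium response B-score plate-corrected fluorescence ratio at least 3 library SD, with starting fluorescence B-score inside 5 SD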
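System – MrgX1-expressing HEK293 cells · Incubation – cells plated overnight, dye loaded 0.5 h 37 °C, 0.5 h room temperature · Technique – kinetic Fluo-4 NW fluorescence of intracellular calcium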
RGS4 block: inhibitors of human RGS4. HEK293 M3R/RGS4 inducible, Fluo-4 calcium flux; active compounds read high; triggered by carbachol at its EC20. B-score at 10 µM. actives 0.45% (n = 310,000). AID 463165;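 active = B-score, a plate-corrected calcium signal, over three deviations above library mean, with baseline fluorescence within five deviations of library mean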;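 note: RGS4 expression induced by doxycycline in cells with stable M3 receptor; B-score is computed from the integrated fluorescence ratio over baseline after carbachol; higher B-score means a larger calcium signal and so more RGS4 inhibition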
Target sequence (P49798 whole entry, looked up): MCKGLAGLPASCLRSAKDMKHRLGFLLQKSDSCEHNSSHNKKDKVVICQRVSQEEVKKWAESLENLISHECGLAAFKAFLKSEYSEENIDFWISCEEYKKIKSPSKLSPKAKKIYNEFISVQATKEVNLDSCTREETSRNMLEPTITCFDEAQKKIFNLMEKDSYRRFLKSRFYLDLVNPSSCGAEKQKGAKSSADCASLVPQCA
MrgX1 allo act: allosterically activates human MrgX1 receptor signaling; Q96LB2; MrgX1-HEK293, Fluo-4 calcium flux, FDSS; active compounds read high; B-score at 10 µM; actives 0.63% (n = 310,000); AID 588675;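 active = plate-corrected calcium response at least 3 library SD above typical, normal starting fluorescence, not activating the receptor alone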;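 note: compound read alongside a low EC10 to EC30 dose of BAM8-22 agonist; peak minus trough fluorescence over baseline measured at the second addition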
MrgX1 antag: human MrgX1 receptor antagonism, primary screen | Q96LB2 | B-score at 10 µM | MRGX1-HEK293 calcium flux, Fluo-4, BAM8-22 antagonism; active compounds read low | actives 1.3% (n = 310,000);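 active = calcium-response B-score plate-corrected more than 3 library SD below zero, starting fluorescence within 5 deviations, no agonist response on first addition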;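 note: peak minus trough fluorescence over baseline after final BAM8-22 challenge near maximal dose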
* = called active by the depositor; i = inactive; . = not tested or not shown. In the library only some 3.8% were active in any assay of this set; here they are far more common.

SMILES	RGS4 act	Hep lipid drop	MrgX1 ag	RGS4 block	MrgX1 allo act	MrgX1 antag
COc1cc(OC)cc(C(=O)NCCn2ccc3ccccc32)c1	i	.	i	i	i	i
Cc1ccccc1CN(c1ccc(C(=O)Nc2ccccc2C(=O)NCc2ccco2)cc1)S(C)(=O)=O	i	-11	i	i	i	i
Cc1cc(N2C(=O)C(O)=C(C(=O)c3cc4ccccc4o3)C2c2ccc(OC(C)C)cc2)no1 (configuration not stated)	i	2	i	i	i	i
CC(C(=O)NCc1ccco1)c1ccc([N+](=O)[O-])cc1 (configuration not stated)	i	-5	i	i	i	-4.5*
CCN(CC(=O)Nc1ccc2c(c1)OCCO2)C(=O)/C=C/c1ccccc1	i	4	i	i	i	i
O=C(CCNc1cccc(F)c1)c1cccc([N+](=O)[O-])c1	i	3	i	i	9.1*	i
Cc1cc2[nH]c3c(c[n+](C)c4ccccc34)c2cc1C	-7.1*	-81	i	i	i	i
O=C(NC1CCCCCC1)C1CCC(=O)N(Cc2ccccc2F)C1 (configuration not stated)	i	2	i	i	i	i
O=C(NNS(=O)(=O)c1ccc(F)cc1)C1CC(c2cccnc2)=NO1 (configuration not stated)	i	-8	i	i	i	i
Clc1ccc2c(c1)Nc1ccccc1CC2	i	.	i	i	i	i
O=C(NC(=S)NNC(=O)c1ccc(Cl)cc1Cl)c1cccnc1	i	-7	i	i	i	i
COc1cc(/C=C2/C(=O)N(c3ccccc3)N=C2C)ccc1OS(=O)(=O)c1ccccc1	i	4	i	i	i	i
Cc1ccc(C)c(Cn2c(C(=O)OC(C)C)cc3c2ccn3C)c1	-7*	.	i	i	i	i
COc1ccc(-c2cc([C@H]3[C@@H]4C=CCC[C@@]4(C)C(=O)N3Cc3ccccc3)ccc2F)cc1	i	-21	i	i	i	-5.4*
CCCCOc1ccc(C(O)(CC)CCN2CCOCC2)cc1 (configuration not stated)	i	0	i	i	i	-6.3*
C=CCN(CC(O)c1cccc([N+](=O)[O-])c1)C(C)CCc1ccccc1 (configuration not stated)	i	7	i	i	16*	i
Nc1nonc1C(=O)NCCNCc1cc(Br)ccc1OCc1ccccc1F	i	-75	i	i	i	i
COc1ccc(CCNC(=S)Nc2ccc(S(=O)(=O)Nc3ncccn3)cc2)cc1OC	i	-8	i	i	i	i
CSc1cccc(NC(=O)c2ccc(CN3CCc4ccccc4C3)cc2)c1	i	6	i	i	i	-8.2*
O=C(NC1CCN(Cc2ccccc2)CC1)c1ccccc1OCc1ccccc1Cl	i	-19	i	i	10*	i
CC1CN(C(=O)COC(=O)c2cc(Cl)ccc2[N+](=O)[O-])CC(C)O1 (configuration not stated)	i	-1	i	i	i	-4.8*
COC(=O)C(=N/Nc1ccccc1C(=O)OC)/C(C)=N/O	i	6	i	i	i	i
c1ccc(COc2ccc(OCCCCN3CCCC3)cc2)cc1	-8.8*	-30	i	i	i	i
COc1ccc(N/C=C2\CCOC2=O)cc1	i	.	i	i	i	i
CN(Cc1ccccc1)S(=O)(=O)c1csc(C(N)=O)c1	i	13	i	i	i	i
Cc1ccc(C)c(SCC(=O)OCC(=O)NCCNC(=O)COC(=O)CSc2cc(C)ccc2C)c1	i	.	i	i	i	i
Cn1nnnc1Sc1c(Cl)cccc1[N+](=O)[O-]	i	-8	i	i	i	-5.6*
Cc1cc2c(c(SCC(=O)N(C)c3ccccc3)n1)C(=O)OC2	i	.	i	i	i	i
